# Results of several laboratories.
# Lines come from different studies, so protocols differ.
# Target: Ephrin type-B receptor 2 (EPHB2, Homo sapiens, UniProt P29323)
# One construct used (P29323 19-1055): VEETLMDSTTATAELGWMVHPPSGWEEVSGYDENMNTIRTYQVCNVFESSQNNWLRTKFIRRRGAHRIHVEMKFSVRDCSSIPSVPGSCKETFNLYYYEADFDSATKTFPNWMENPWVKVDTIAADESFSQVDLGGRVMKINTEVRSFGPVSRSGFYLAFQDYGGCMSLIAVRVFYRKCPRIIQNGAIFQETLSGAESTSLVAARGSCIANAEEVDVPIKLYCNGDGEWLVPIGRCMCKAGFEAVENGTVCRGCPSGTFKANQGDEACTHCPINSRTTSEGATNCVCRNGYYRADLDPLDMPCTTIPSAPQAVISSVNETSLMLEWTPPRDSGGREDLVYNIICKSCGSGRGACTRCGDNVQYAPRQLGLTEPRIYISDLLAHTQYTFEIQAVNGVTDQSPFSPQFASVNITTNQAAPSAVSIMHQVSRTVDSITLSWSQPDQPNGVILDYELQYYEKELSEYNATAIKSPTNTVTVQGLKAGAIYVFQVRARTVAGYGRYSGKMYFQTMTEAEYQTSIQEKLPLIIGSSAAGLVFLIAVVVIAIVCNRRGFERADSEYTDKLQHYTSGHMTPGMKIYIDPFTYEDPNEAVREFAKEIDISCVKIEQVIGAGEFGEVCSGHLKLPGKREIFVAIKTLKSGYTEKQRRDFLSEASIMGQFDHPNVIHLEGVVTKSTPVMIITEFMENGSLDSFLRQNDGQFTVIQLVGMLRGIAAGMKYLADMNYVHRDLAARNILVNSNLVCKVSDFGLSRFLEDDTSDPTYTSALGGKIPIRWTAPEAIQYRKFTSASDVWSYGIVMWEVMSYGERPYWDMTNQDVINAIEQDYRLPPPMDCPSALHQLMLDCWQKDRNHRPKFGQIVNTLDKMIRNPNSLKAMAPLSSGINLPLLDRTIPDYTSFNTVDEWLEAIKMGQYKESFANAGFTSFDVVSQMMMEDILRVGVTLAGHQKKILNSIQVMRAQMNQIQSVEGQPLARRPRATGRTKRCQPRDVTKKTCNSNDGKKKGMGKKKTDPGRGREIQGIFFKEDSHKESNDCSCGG
SMILES,test,setting,endpoint,result
CCN(CC)CCNC(=O)c1c(C)[nH]c(/C=C2\C(=O)Nc3ccc(F)cc32)c1C,"enzyme activity, inhibitor",0.3 µM,inhibition,2%
C#Cc1cccc(Nc2ncnc3cc(OCCOC)c(OCCOC)cc23)c1,cell-free assay,0.5 µM,remaining signal,95.1%
COc1cc(/C=C/C(=O)CC(=O)/C=C/c2ccc(O)c(OC)c2)ccc1O,"enzyme activity, inhibitor",1 µM,activity vs control,111%
O=C1NC(=O)c2cc(Nc3ccc(F)cc3)c(Nc3ccc(F)cc3)cc21,cell-free assay,0.5 µM,remaining signal,89.3%
O=C(Nc1cccnn1)N1CCC(=Cc2cccc(Oc3ccc(C(F)(F)F)cn3)c2)CC1,"cell-free assay, competition with immobilised ligand",1 µM,remaining binding,100%
COc1cc2ncnc(Nc3ccc(F)c(Cl)c3)c2cc1OCCCN1CCOCC1,cell-free assay,0.5 µM,remaining signal,87.7%
Cc1ccc(Nc2nccc(N(C)c3ccc4c(C)n(C)nc4c3)n2)cc1S(N)(=O)=O,"enzyme activity, inhibitor",0.3 µM,inhibition,7%
COc1cc(Nc2cnc(C#N)c(O[C@H](C)CN(C)C)n2)ncc1-c1cnn(C)c1,"enzyme activity, inhibitor, radiometric",1 µM,remaining activity,110%
CC(=O)c1c(NS(C)(=O)=O)c2cc(-c3ccc(Cl)cc3)c(-c3ccc(Cl)cc3Cl)nc2n(C)c1=O,"cell-free assay, competition with immobilised ligand",1 µM,remaining binding,100%
Cn1c(=O)n(-c2ccc(C(C)(C)C#N)cc2)c2c3cc(-c4cnc5ccccc5c4)ccc3ncc21,"enzyme activity, inhibitor",10 µM,remaining activity,77%
C[C@H](c1ccnc(Nc2nc3ccc(-c4cc(N(C)C)ncn4)cc3[nH]2)c1)N1CCN(C(=O)CC(F)(F)F)CC1,"cell-free assay, competition with immobilised ligand",0.1 µM,remaining binding,93%
CN(C)C1CCN(CC#Cc2nn(C3CCCC3)c3nc(NCc4ccccc4)ncc23)C1 (stereo not shown),"enzyme activity, inhibitor, FRET",1 µM,inhibition,8%
Cc1cc(NC(=O)c2cccc3cc(-c4cccc5[nH]nc(N)c45)ccc23)ccc1F,"enzyme activity, inhibitor",0.1 µM,activity vs control,102%
CC/C(=N\NC(=O)NCc1cccc(O)c1)c1ccc(O)c(C)c1O,"enzyme activity, inhibitor",0.1 µM,inhibition,1.5%
CCCS(=O)(=O)Nc1ccc(F)c(C(=O)c2c[nH]c3ncc(-c4ccc(Cl)cc4)cc23)c1F,"enzyme activity, inhibitor",1 µM,inhibition,< 10%
COc1ccc(COc2ccc(Cc3cnc(N)nc3N)cc2OC)cc1,cell-free assay,0.5 µM,remaining signal,87.4%
COc1cc(Cl)c(C(=O)N[C@@H](CN[C@H]2CC[C@@H](N)CC2)Cc2ccc(C#N)cc2)cc1-c1ccc(CN[C@H](C)c2ccc(C)cc2)o1,"enzyme activity, inhibitor",1 µM,remaining activity,123%
O=C(NCc1ncc(C(F)(F)F)cc1Cl)c1ccc2c(c1)C1(CCS(=O)(=O)CC1)[C@H](C1CC1)N2S(=O)(=O)c1ccc(F)cc1,"cell-free assay, competition with immobilised ligand",1 µM,remaining binding,100%
Oc1cccc(-c2nc(N3CCOCC3)c3oc4ncccc4c3n2)c1,"enzyme activity, inhibitor",10 µM,remaining activity,105%
COc1cc2ncnc(Nc3ccc(Oc4ccccc4)cc3C)c2cc1OC,"enzyme activity, inhibitor",1 µM,inhibition,25%
FC(F)(F)c1ccc2c(c1)nc(-c1cccnc1)n2C1CC1,"cell-free assay, competition with immobilised ligand",1 µM,remaining binding,83%
c1ccc(CNc2nc(N3CCOc4ccccc43)nc3c2CCCC3)cc1,"target engagement in cells, inhibitor, chemoproteomics",20 mM,inhibition,2.6%
CN(C)c1ncnc(-c2ccc3nc(Nc4cc(CN5CCN(C(=O)CC(F)(F)F)CC5)ccn4)[nH]c3c2)c1Cl,"cell-free assay, competition with immobilised ligand",1 µM,remaining binding,100%
O=C(Nc1cnn(-c2csc(C(=O)NC3COC3)c2)c1)Nc1c(F)cccc1Cl,"enzyme activity, inhibitor",5 µM,remaining activity,99.9%
CNC(=O)Nc1ccc2c(c1)CC[C@@]21OC(=O)N(CC(=O)N(Cc2ccc(F)cc2)[C@@H](C)C(F)(F)F)C1=O,"cell-free assay, competition with immobilised ligand",1 µM,remaining binding,72%
COc1cccc2c(NCc3ccccc3)nc(-n3c(N)nc4ccccc43)nc12,"target engagement in cells, inhibitor, chemoproteomics",20 mM,inhibition,8.3%
CCC(=O)N[C@@H]1CC[C@H](C(=O)N(C)c2ccc(-c3nc4ccccc4o3)cc2)C1,"cell-free assay, competition with immobilised ligand",1 µM,remaining binding,82%
Cc1ccc(NC(=O)c2ccc(C)c(C(F)(F)F)c2)cc1C#Cc1nn(C2CCC(O)CC2)c2ncnc(N)c12 (stereo not shown),cell-free assay,10 µM,remaining signal,-1%
